# Reference: ChEMBL document CHEMBL3217705, “Synthesis and evaluation of stable substrate analogs as potential modulators of cyclodiphosphate synthase IspF” (Medchemcomm, 2013)
# Calls of active or inactive are those of the source. No cut-off for these calls is given here.
# Tests used:
# [1] = target: T1, 2-C-methyl-D-erythritol 2,4-cyclodiphosphate synthase (Escherichia coli (strain K12)) (UniProt P62617); experiment: Activation of Escherichia coli IspF-MEP complex assessed as increase in rate of […] formation at 100 uM pre-incubated for 30 mins by HPLC based […] formation assay relative to untreated control
# T1 sequence (whole entry): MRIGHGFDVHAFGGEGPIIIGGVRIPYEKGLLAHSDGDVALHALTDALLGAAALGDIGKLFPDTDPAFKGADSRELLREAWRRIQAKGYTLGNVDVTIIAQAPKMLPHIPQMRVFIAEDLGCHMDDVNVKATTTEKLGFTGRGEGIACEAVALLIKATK
# [2] = target: T1, 2-C-methyl-D-erythritol 2,4-cyclodiphosphate synthase (Escherichia coli (strain K12)); experiment: Activation of Escherichia coli IspF assessed as residual enzyme activity at 500 uM pre-incubated for 30 mins by HPLC based CMP formation assay
# [3] = target: T1, 2-C-methyl-D-erythritol 2,4-cyclodiphosphate synthase (Escherichia coli (strain K12)); experiment: Activation of Escherichia coli IspF assessed as increase in rate of […] formation at 100 uM pre-incubated for 30 mins by HPLC based […] formation assay relative to untreated control
# [4] = target: T1, 2-C-methyl-D-erythritol 2,4-cyclodiphosphate synthase (Escherichia coli (strain K12)); experiment: Activation of Escherichia coli IspF-MEP complex assessed as increase in rate of […] formation at 100 uM by HPLC based […] formation assay relative to untreated control
# [5] = target: T1, 2-C-methyl-D-erythritol 2,4-cyclodiphosphate synthase (Escherichia coli (strain K12)); experiment: Inhibition of Escherichia coli IspF at 500 uM by HPLC based CMP formation assay
# [6] = target: T1, 2-C-methyl-D-erythritol 2,4-cyclodiphosphate synthase (Escherichia coli (strain K12)); experiment: Inhibition of Escherichia coli IspF-MEP complex at 100 uM pre-incubated for 30 mins by HPLC based […] formation assay
# [7] = target: T1, 2-C-methyl-D-erythritol 2,4-cyclodiphosphate synthase (Escherichia coli (strain K12)); experiment: Inhibition of Escherichia coli IspF-MEP complex at 500 uM by HPLC based CMP formation assay; details: TDE = time-dependent effect
# [8] = target: T2, 2-C-methyl-D-erythritol 2,4-cyclodiphosphate synthase (Escherichia coli (strain K12), UniProt P62617); experiment: Inhibition of Escherichia coli IspF by HPLC based […] formation assay
# T2 sequence (P62617 whole entry): T1 sequence (whole entry)
# [9] = target: T1, 2-C-methyl-D-erythritol 2,4-cyclodiphosphate synthase (Escherichia coli (strain K12)); experiment: Inhibition of Escherichia coli IspF-MEP complex at 700 uM pre-incubated for 30 mins by HPLC based […] formation assay relative to untreated control
# In short: (§1)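 E. coli IspF alone or preformed IspF–MEP complex was incubated with 100 µM CDPME2P substrate. Test agents were present at 1000 µM or 700 µM, either without or after a 30 min pre-incubation. The rate of CMP formation was compared with a no-compound control run under the same pre-incubation; residual activity was taken after pre-incubation.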
# [10] = target: T2, 2-C-methyl-D-erythritol 2,4-cyclodiphosphate synthase; experiment: Inhibition of Escherichia coli IspF-MEP complex by HPLC based […] formation assay
# [11] = target: T1, 2-C-methyl-D-erythritol 2,4-cyclodiphosphate synthase (Escherichia coli (strain K12)); experiment: Inhibition of Escherichia coli IspF-MEP complex at 700 uM by HPLC based […] formation assay; in short: as §1
# [12] = target: T1, 2-C-methyl-D-erythritol 2,4-cyclodiphosphate synthase (Escherichia coli (strain K12)); experiment: Activation of Escherichia coli IspF-MEP complex assessed as increase in rate of […] formation at 1000 uM by HPLC based […] formation assay relative to untreated control; in short: as §1
# [13] = target: T1, 2-C-methyl-D-erythritol 2,4-cyclodiphosphate synthase (Escherichia coli (strain K12)); experiment: Activation of Escherichia coli IspF assessed as increase in rate of […] formation at 1000 uM by HPLC based […] formation assay relative to untreated control
# In short: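 IspF activity was read as the rate of CMP formation from 100 µM CDPME2P, with the test compound at 1000 µM. The rate is expressed relative to a control run without compound.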
# [14] = target: T1, 2-C-methyl-D-erythritol 2,4-cyclodiphosphate synthase (Escherichia coli (strain K12)); experiment: Activation of Escherichia coli IspF assessed as assessed as residual enzyme activity at 1000 uM pre-incubated for 30 mins by HPLC based […] formation assay relative to untreated control; in short: as §1
# [15] = target: T1, 2-C-methyl-D-erythritol 2,4-cyclodiphosphate synthase (Escherichia coli (strain K12)); experiment: Activation of Escherichia coli IspF assessed as increase in rate of […] formation at 1000 uM pre-incubated for 30 mins by HPLC based […] formation assay relative to untreated control; in short: as §1
# [16] = target: T1, 2-C-methyl-D-erythritol 2,4-cyclodiphosphate synthase (Escherichia coli (strain K12)); experiment: Activation of Escherichia coli IspF-MEP complex assessed as increase in rate of […] formation at 1000 uM pre-incubated for 30 mins by HPLC based […] formation assay relative to untreated control; in short: as §1
compound,measurement,setting,value
C[C@](O)(CO)[C@H](O)COP(=O)(O)OP(=O)(O)OC[C@H]1O[C@@H](n2ccc(N)nc2=O)[C@H](O)[C@@H]1O,Activity,[1],inactive
same,Activity,[2],inactive
same,Activity,[3],inactive
same,Activity,[4],inactive
C[C@@](CO)(OP(=O)(O)O)[C@H](O)COP(=O)(O)CP(=O)(O)OC[C@H]1O[C@@H](n2ccc(N)nc2=O)[C@H](O)[C@@H]1O,inhibition,[5],inactive
same,inhibition,[6],37%
same,Activity,[2],60%
same,inhibition,[7],tde
same,fold change (FC),[3],7.6
C[C@](O)(CO)[C@H](O)COP(=O)(O)CP(=O)(O)OC[C@H]1O[C@@H](n2ccc(N)nc2=O)[C@H](O)[C@@H]1O,fold change (FC),[1],1.3
same,Activity,[2],inactive
same,fold change (FC),[3],2.2
same,Activity,[4],Active
Nc1ccn([C@@H]2O[C@H](COP(=O)(O)CP(=O)(O)O)[C@@H](O)[C@H]2O)c(=O)n1,IC50,[8],797 µM
same,inhibition,[9],74%
same,IC50,[10],343 µM
same,inhibition,[11],69%
C[C@](O)(CO)[C@H](O)COP(=O)(O)CP(=O)(O)O,Activity,[12],inactive
same,fold change (FC),[13],1.8
same,Activity,[14],54%
same,fold change (FC),[15],8.7
same,Activity,[16],inactive
Nc1ccn([C@@H]2O[C@H](COP(=O)(O)OP(=O)(O)O)[C@@H](O)[C@H]2O)c(=O)n1,IC50,[8],768 µM
same,inhibition,[11],inactive
